In the library only some 2.1% were active in any assay of this set; here they are far more common.
Xi reactivation: X-chromosome reactivation activator; activation, % at 7.58 µM; 360,000 compounds, 0.055% hits; AID 743238; XiGFP mouse fibroblasts, % GFP-positive cells imaging, 3 d; cells co-treated with 5-aza-dC sensitizer; scaled so ellipticine positive control = 100%;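 active = mean normalized replicate activation at least 10% and every replicate at or above 10%; inconclusive = only one of the two criteria met; inactive = mean below 10% and not all replicates reach 10%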;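 note: 0% = median of on-plate neutral control wells and 100% = ellipticine 6 µM median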
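Material: XiGFP fibroblasts, SV40-immortalized; Buffer or medium: DMEM containing 5-aza-dC; Compound dosing: single point; Times: 3 days compound exposure.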
DENV2 CPE rescue: protects cells from dengue virus 2 cytopathic effect. DENV2-infected cells, cytopathic effect rescue, plate reader. CPE inhibition, % at 9.99 µM. 350,000 compounds, 1.7% hits. AID 651640; in the data active = CPE inhibition above about 20%, passing the limit was not always enough; inconclusive = no clear call, values can overlap the other calls; tested in BHK-21 cells;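 note: 0% = median of neutral control wells and 100% = median of positive control wells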
Cneo AK release: causes C. neoformans cell lysis; adenylate kinase release luminescence, 4 h; normalised: neutral wells 0, clomiphene wells 100; lysis activity, % at 15 µM; 360,000 compounds, 0.2% hits; AID 651654;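 active = mean lysis activity across replicates of at least 80%, whatever share of replicates individually reach that level; inactive = mean lysis activity below 80%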
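Assay system: Cryptococcus neoformans yeast cells / Dosing: single-point compound dose / Timing: 4 h at 37 °C static, read 1 h later / Measured by: luminescence of released adenylate kinase using an AK detection reagent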
Statin myotox sup: protects C2C12 myotubes from simvastatin toxicity; ATP luminescence, 48 h; scaled: DMSO 0, geranylgeraniol control 100; rescue of ATP level, % at 7.49 µM; 330,000 compounds, 0.78% hits; AID 602340;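 active = mean ATP rescue above about 67%, or every replicate alone reaching that limit, limit read from the data, passing the limit was not always enough; inconclusive = no clear call, values can overlap the other calls; inactive = mean under the limit and some replicate under it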;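 note: myotubes were challenged with 10 µM simvastatin during compound exposure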
The depositor's hits bear a star; ? = inconclusive; . = no result given; ! = not confirmed by another sample.

SMILES	Xi reactivation	DENV2 CPE rescue	Cneo AK release	Statin myotox sup
CCCCC(=O)N(Cc1ccc(F)cc1)C1CCS(=O)(=O)C1 (stereo unspecified)	0.0	0.6	-0.2	87.3*
O=C(NCc1ccccc1)C(c1ccncc1)n1c(=O)c(-c2ccccc2)nc2ccccc21 (stereo unspecified)	0.7	39.7*	.	.
C[C@@H]1CCCCO[C@@H](CN(C)C(=O)Cc2ccccc2)[C@@H](C)CN([C@H](C)CO)C(=O)c2cc(NC(=O)NC3CCCCC3)ccc2O1	0.2	7.8	-11.0	.
OCC[C@@H]1C[C@H](O)[C@@H](O)[C@@]2(Cc3ccccc3CCO2)O1	0.0	?	-0.4	7.3
C[C@@H]1CN([C@@H](C)CO)C(=O)Cc2cc(NS(=O)(=O)c3ccc(F)cc3)ccc2O[C@H]1CN(C)Cc1ccc(-c2ccccc2)cc1	0.0	.	.	79.8*
CN1C[C@H]2[C@@H](c3ccccc31)[C@@H](CO)N2C(=O)C1CCCC1	0.0	26.7*	-0.1	0.2
CCOC(=O)C(C)n1nc(/C=C/c2ccccc2)ccc1=O (stereo unspecified)	.	.	-5.5	117.9*
Cc1ccc(S(=O)(=O)Nc2cccc3c2O[C@@H](CN(C)Cc2ccccc2)[C@H](C)CN([C@H](C)CO)C3=O)cc1	0.0	-6.6	-0.2	24.3
Cc1noc(C)c1NC(=O)N(C)C[C@@H]1OCCCC[C@@H](C)Oc2ccc(NC(=O)Nc3ccccc3)cc2C(=O)N([C@@H](C)CO)C[C@@H]1C	-0.5	-0.6	5.7	.
C[C@@H]1CN([C@@H](C)CO)C(=O)c2cc(NC(=O)Cc3cn(C)c4ccccc34)ccc2O[C@H]1CN(C)S(=O)(=O)c1cccs1	0.7	0.5	3.8	111.2*
O=C(O)c1ccc(N/N=C/c2ccc(-c3ccc(Br)cc3)o2)cc1	0.1	-5.3	-2.7	72.4*
CO[C@H]1CN(C)C(=O)c2cc(NS(=O)(=O)c3cccc(F)c3)ccc2OC[C@@H](C)N(Cc2cc(F)ccc2F)C[C@@H]1C	0.3	22.1*	-2.8	19.6
CCC[C@H]1COCCS(=O)(=O)N1Cc1ccccc1F	0.0	6.2	-0.2	79.2*
CCS(=O)(=O)Nc1c(C(=O)O)[nH]c2ccccc12	.	.	-2.0	-11.2
O=C(CC(F)(F)F)N1C[C@H]2[C@@H](c3ccccc31)[C@@H](CO)N2C(=O)C1CCCC1	0.1	-0.2	-6.9	-16.9
O=C(N[C@H]1CC[C@@H](CCn2cc(-c3ccccn3)nn2)O[C@@H]1CO)c1cccnc1	0.2	-0.5	-1.3	0.1
Cn1nc(C(C)(C)C)cc1N1C(=O)CCC1(C)C(=O)Nc1ccc2c(c1)OCCO2 (stereo unspecified)	0.0	24.1*	-0.3	12.8
Cc1ccc(S(=O)(=O)Nc2ccc3c(c2)CC(=O)N([C@@H](C)CO)C[C@@H](C)[C@@H](CN(C)S(=O)(=O)c2ccc(Cl)cc2)O3)cc1	0.1	-6.6	0.9	5.6
C[C@@H]1CN([C@@H](C)CO)C(=O)c2cc(NC(=O)c3ccccc3)ccc2O[C@@H](C)CCCCO[C@H]1CN(C)C(=O)CCC(F)(F)F	0.3	0.1	-4.1	.
CCN(CC)S(=O)(=O)c1cccc(-c2nnc(SCC(=O)NCCC3=CCCCC3)n2N)c1	.	.	0.8	124.3*
C[C@@H]1COC(=O)[C@H](Cc2ccc(F)cc2)C/C=C\C[C@@H](CC(=O)N[C@H](CO)Cc2ccccc2)C(=O)N1	-0.3	40.8*	-1.0	8.8
C[C@H](CO)N1C[C@H](C)[C@@H](CN(C)C(=O)NC2CCCCC2)OCCCC[C@H](C)Oc2ccc(NC(=O)Nc3cccc4ccccc34)cc2C1=O	0.1	-12.4	-1.7	121.7*
COc1ccc2c3c([nH]c2c1)[C@H](CO)N(C(=O)c1ccccc1)CC31CCN(C)CC1	0.7	10.5	.	.
CCOc1ccccc1OCCOc1ccccc1CC	.	.	-2.7	127.7*
Cc1ccc(C)c(C(Nc2ccccc2)c2ccc3ccc(C)nc3c2O)c1 (stereo unspecified)	0.3	22.5*	.	.
SMILES	Xi reactivation	DENV2 CPE rescue	Cneo AK release	Statin myotox sup
C[C@H]1CN([C@@H](C)CO)C(=O)Cc2cc(NC(=O)Nc3cccc4ccccc34)ccc2O[C@H]1CN(C)Cc1ccc(C(=O)O)cc1	-0.6	5.4	8.5	0.5
COc1cc2c(c(O)c1OC)C(=O)C(OC)CCC2 (stereo unspecified)	.	.	0.8	89.3*
C[C@H]1CN([C@@H](C)CO)C(=O)Cc2cc(NS(=O)(=O)c3ccccc3)ccc2O[C@@H]1CN(C)Cc1ccc(Oc2ccccc2)cc1	0.6	-15.5	-1.0	-10.4
Fc1ccccc1OCCCN1CCOCC1	.	.	-2.0	169.2*
COc1ccc(S(=O)(=O)Nc2ccc3c(c2)C(=O)N([C@@H](C)CO)C[C@H](C)[C@H](CN(C)S(=O)(=O)c2ccc(F)cc2)O3)cc1	0.0	30.7*!	58.6	-18.0
O=C(NC1CCC1)[C@H]1[C@H](CO)[C@H]2Cn3c(ccc(C4=CCCC4)c3=O)[C@@H]1N2CC1CC1	0.4	-1.4	-5.0	13.4
CC(=O)N(C)C[C@@H]1Oc2ncc(C#C[C@H](C)O)cc2C(=O)N([C@@H](C)CO)C[C@@H]1C	-0.4	-4.5	1.2	-3.4
C[C@@H]1CN([C@@H](C)CO)C(=O)c2cccc(NC(=O)CCCCCC(=O)Nc3ccccc3N)c2O[C@H]1CN(C)C(=O)Nc1ccc(F)cc1	-0.1	48.5*	.	.
COc1ccc(C(CNc2ncnc3sc(C)c(C)c23)N(C)C)cc1 (stereo unspecified)	-0.1	0.2	-1.3	-33.6
C[C@@H]1CN([C@@H](C)CO)S(=O)(=O)c2ccc(-c3ccccc3)cc2O[C@@H]1CN(C)S(C)(=O)=O	-0.8	-2.1	2.9	-0.3
CCCC[C@H]1COCCS(=O)(=O)N1Cc1ccccc1F	0.1	-13.5	0.4	8.0
CC(=O)N1CCCCN2[C@@H](CO)[C@@H](c3ccc(C#Cc4ccccc4F)cc3)[C@@H]2C1	0.0	58.9*	1.5	.
CC(=O)Nc1nnc(SCc2cccc(F)c2)s1	0.0	-8.7	0.1	86.7*
COCc1nc2ccccc2n1CCCOc1ccccc1	.	.	5.3	127.4*
Cc1ccc(N2C(=O)c3ccc(C(=O)Nc4cccnc4)cc3C2=O)c(C)c1	.	.	2.7	89.9*
COc1ccc(CC(=O)Nc2ccc(S(=O)(=O)Nc3cc(C)nc(C)n3)cc2)cc1OC	0.1	29.6*	-0.4	-35.0
CCCNC(=O)N1CC2(CCN(CC3CCCC3)CC2)c2c(n(C)c3cc(OC)ccc23)[C@H]1CO	0.0	-8.3	.	.
COc1ccc(S(=O)(=O)N(C)C[C@H]2OCCCC[C@H](C)Oc3ccc(NS(=O)(=O)c4ccc(Cl)cc4)cc3C(=O)N([C@H](C)CO)C[C@H]2C)cc1	0.0	20.9*	.	.
CC(=O)Nc1cccc(/C(C)=N/NC(=O)c2cccc(S(=O)(=O)N3CCCC3)c2)c1	0.0	25.0*	-0.5	4.2
C[C@@H]1CCCCO[C@H](CN(C)Cc2ccc(C(F)(F)F)cc2)[C@H](C)CN([C@@H](C)CO)C(=O)c2cc(NC(=O)CCC(F)(F)F)ccc2O1	-0.5	-2.7	5.0	-17.4
Cc1ccc(S(=O)(=O)N(c2nc(NC(C)C)nc(NC(C)C)n2)n2cnnc2)cc1	0.0	24.2*	-4.5	.
CC(C)NC(=O)N(C)C[C@@H]1Oc2c(NC(=O)C3CCCCC3)cccc2C(=O)N([C@@H](C)CO)C[C@@H]1C	0.3	-3.2	83.6*	-21.1
CN1c2ccc(-c3ccccc3)cc2[C@@H]2[C@@H](CCN2S(=O)(=O)c2ccccc2F)[C@@H]1CO	0.0	68.2*	3.8	-29.4
Cc1ccc(-n2ccc(=O)c(-c3ccnc(SCc4cccc(Cl)c4)n3)n2)cc1	.	.	0.5	84.3*
CCC(=O)N1[C@H](CNC(=O)CN2CCOCC2)[C@@H](c2ccccc2)[C@@H]1CO	0.0	-12.3	-0.6	-9.6
CC(=O)N1c2ccc(S(=O)(=O)NCCC(=O)NCc3ccc(N(C)C)cc3)cc2CC1C (stereo unspecified)	0.0	-9.5	-0.2	92.0*
CCN1/C(=C/C=C/c2sc3ccccc3[n+]2CC)Sc2ccccc21	.	.	-7.7	-163.3
C[C@@H]1CCCCO[C@@H](CN(C)C(=O)Nc2cccc3ccccc23)[C@@H](C)CN([C@H](C)CO)C(=O)c2cc(NS(=O)(=O)c3ccc(Cl)cc3)ccc2O1	0.1	5.4	-2.6	94.4*
